Hits are enriched below; roughly 2.6% of the tested compounds scored in any of these assays.
OX1R antag-1 – blocks the human orexin 1 receptor; hit rate 1.8% among 330,000; OX1R-expressing cells, FRET antagonist read-out; inhibition, % at 6.6 µM; in the data active means inhibition mostly above about 38%, no sharp cut-off; inactive means mostly below about 40%;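 further: 0% = agonist challenge alone and 100% = reference antagonist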
OX1R antag-2 – human HCRTR1 antagonism | O43613 | CHO/OX1R cells, Fluo-8 calcium fluorescence, orexin A | inhibition, % at 5 µM | hit rate 0.43% among 330,000 | AID 434989;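 active means inhibition above its plate's threshold, mean inhibition of all tested compounds on the plate plus 3 SD, cut at about 37% in these data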;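 further: 0% = orexin A challenge wells and 100% = SB-334867-A antagonist wells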
OXTR potentiate – human OXTR potentiation | hit rate 0.061% among 320,000 | AID 2445 | activation, % at 3 µM | P30559 | CHO-OTR cells, Fluo-8 calcium fluorescence, potentiator mode; 0% = oxytocin EC15, 100% = EC100;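 active means activation above that plate's cutoff, the mean activation of tested compounds plus 3 SD, cut at about 6.6% in these data, passing the limit was not always enough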;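 further: 100% uses oxytocin at 75 nM as the full agonist control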
Target sequence (P30559 whole entry, looked up): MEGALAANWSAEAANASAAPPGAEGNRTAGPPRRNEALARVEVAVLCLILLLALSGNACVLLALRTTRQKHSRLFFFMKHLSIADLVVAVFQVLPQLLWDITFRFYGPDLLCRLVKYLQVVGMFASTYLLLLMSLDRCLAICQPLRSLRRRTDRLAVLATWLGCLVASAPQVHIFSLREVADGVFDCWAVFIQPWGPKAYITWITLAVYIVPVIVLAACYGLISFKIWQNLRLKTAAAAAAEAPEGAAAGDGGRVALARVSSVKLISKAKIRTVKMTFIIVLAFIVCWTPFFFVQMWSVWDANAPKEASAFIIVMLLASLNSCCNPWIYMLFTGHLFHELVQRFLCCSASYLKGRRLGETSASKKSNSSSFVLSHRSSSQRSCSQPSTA
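Assay system: CHO cell line stably expressing human OTR. Reagent: EC15 oxytocin agonist. Dosing: single dose, 3.0 µM nominal final compound concentration. Timing: compound 6 min at room temperature before oxytocin, 100 s read. Signal: kinetic Fluo-8 calcium fluorescence. Controls: oxytocin EC15 low and EC100 high.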
V1R ag counter – activates human V1a receptor in oxytocin agonist counter-screen. hit rate 0.25% among 320,000. activation, % at 3 µM. CHO-V1R cells, Fluo-8 calcium fluorescence, agonist mode; 0% DMSO, 100% 3 nM vasopressin;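 active means activation above the mean activation of all tested compounds plus 3 SD, per screening run, cut at about 20% in these data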;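 further: signal is peak over basal fluorescence ratio across a 100 second FLIPR read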
CHO parental Ca – signal in parental CHO cells, OX1R antagonist counter-screen. hit rate 0.63% among 330,000. inhibition, % at 5.6 µM. AID 463079. parental CHO-K1, ATP-induced calcium, Fluo-8 fluorescence;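 active means inhibition above that plate's mean sample inhibition plus 3 SD, cut at about 26% in these data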;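 further: 0% = ATP-challenged DMSO wells and 100% = DMSO wells without ATP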
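Test system: parental CHO cells; detection: calcium-sensitive Fluo-8 fluorescence; evaluation: percent inhibition of calcium signal; also added: ATP as calcium-mobilizing challenge; repeats: one well per compound; control set: ATP-challenged DMSO wells low, unchallenged DMSO wells high; compound: single nominal dose of 5.6 µM per compound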
OXTR agonist – agonists of human oxytocin receptor | P30559 | CHO-OTR cells, Fluo-8 calcium fluorescence; normalized: DMSO 0%, oxytocin 100% | activation, % at 3 µM | hit rate 0.32% among 320,000 | AID 2435;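 active means activation above the mean of all tested compounds plus 3 SD, cutoff set per screening run, cut at about 20% in these data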;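 further: peak over basal fluorescence ratio from a 100 s FLIPR kinetic read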
Active calls of the source: *.

SMILES	OX1R antag-1	OX1R antag-2	OXTR potentiate	V1R ag counter	CHO parental Ca	OXTR agonist
CCOC(=O)c1[nH]c(C)c(CC(C)C)c1C	6	-6	-2	0	2	-1
Cc1ccc(NC(=O)COc2ccc(/C=N/NC(=O)CSCc3ccccc3)cc2)cc1	17	33	-11	0	3	0
O=C(Nc1nccs1)c1ccc2ccccc2n1	71*	-6	7	0	-14	-1
COc1ccc(CC(=O)NC(c2ccccc2)c2ccc(C)cc2)c(OC)c1 (centres undefined)	5	-32	-12	0	-26	0
Cc1ccc(-c2cc(C(=O)N3N=C(C(F)F)CC3(O)C(F)F)c3ccccc3n2)cc1C (centres undefined)	26	10	-9	4	45*	2
O=C(Oc1ccccc1)c1ccccc1OS(=O)(=O)c1ccccc1	41	61*	-18	3	65*	0
O=S(=O)(O)c1cccc2c(N=Nc3ccc(O)c4ncccc34)cccc12	-6	-1	-4	0	4	-1
Cc1cc2cc(CCNC(=O)CCCc3ccccc3)c(=O)[nH]c2cc1C	15	-24	-6	1	-23	-2
Cn1nc(-c2ccc(NCCO)c([N+](=O)[O-])c2)c2ccccc2c1=O	87	-10	-12	0	-15	-1
CC(=O)Nc1cccc(NC(=O)Cc2nc(-c3ccccc3)sc2-c2ccc(C)cc2)c1	68*	13	-13	0	-2	0
CCCCc1cc(O)c(CCCC)c(O)c1	8	102*	-25	81*	80*	86*
O=C1NC2(CCCCCC2)C(=O)N1Cc1cccc([N+](=O)[O-])c1	8	-7	-15	1	3	0
O=[N+]([O-])c1c(NCCO)cc(N2CCCCCC2)c2nonc12	42	-18	-6	1	-7	-1
CN(CCO)c1cc(Sc2nc3ccccc3s2)c2nonc2c1[N+](=O)[O-]	67*	70*	-5	3	88*	1
CCN(C(=O)COC(=O)CCNS(=O)(=O)c1ccccc1F)c1c(N)n(Cc2ccccc2)c(=O)[nH]c1=O	0	-14	-2	0	-8	0
COc1ccc([C@@H]2CC=C(C(=O)O)[C@H](c3ccc(Cl)cc3)N2S(=O)(=O)c2ccccc2C)cc1	48*	-14	-6	0	-26	0
Cc1ccc2nc3n(c(=O)c2c1)-c1ccc(Cl)cc1C(=O)NC3CC(C)C (centres undefined)	0	-7	4	0	-16	-3
O=C(Nc1ccc(Br)cn1)C1CCCN1S(=O)(=O)c1ccccc1 (centres undefined)	49*	-2	2	1	-24	0
Cc1nc(-c2cccc(NC(=O)c3ccc(-n4cccn4)cc3)c2)cs1	52*	-13	-7	3	-12	2
CC(=O)c1ccc(S(=O)(=O)NC2CCSc3ccccc32)cc1 (centres undefined)	19	-7	-9	6	-6	2
O=C(/C=C/c1ccc([N+](=O)[O-])cc1)OCC(=O)N1CCCC1	45*	-14	5	2	-17	3
Cc1cccc(Nc2nc(NCc3ccco3)c3ccccc3n2)c1	19	44	-3	2	74*	1
CCOCCCNC(=O)C(c1ccc(C)cc1)N(Cc1cccs1)C(=O)CNC(C)=O (centres undefined)	13	-3	1	0	-3	1
CCNc1nc2c(c(=O)n(C)c(=O)n2C)n1Cc1ccc(Cl)cc1	16	-12	-9	7	36*	7
O=C(Nc1ccnn1C1CCN(C2CCOCC2)CC1)c1cccc(F)c1	10	-15	-2	0	-8	1
SMILES	OX1R antag-1	OX1R antag-2	OXTR potentiate	V1R ag counter	CHO parental Ca	OXTR agonist
CC(C)c1ccc(C(=O)NC(=S)NCc2cccnc2)cc1	23	-10	-6	1	-7	-1
O=[N+]([O-])c1ccc(-c2csc3[n+]2CCS3)cc1	74*	-20	-3	0	-13	0
CCOc1ccc(NC(=NCc2ccc3c(c2)OCO3)SC2CC(=O)N(c3ccc(OCC)cc3)C2=O)cc1 (centres undefined)	13	-10	-4	0	-9	2
COCCn1c(SCC(=O)N2CCc3ccccc3C2)nc2ccccc2c1=O	72*	-4	-6	-1	-16	-2
O=C(NCc1ccco1)c1cc([N+](=O)[O-])ccc1Cl	64	-19	-9	0	-10	0
CCCn1c(O)c(N=NC(=O)CNC(=O)c2cccnc2)c2ccccc21	47	-2	-11	1	-20	1
C[C@@H](NC(=O)C(=O)c1c[nH]c2ccccc12)c1ccccc1	13	-6	-6	0	-7	0
O=C(N=C1N=C2C=CC(Br)=CN2Cc2ccccc21)c1ccc([N+](=O)[O-])cc1[N+](=O)[O-]	45*	-18	-3	-1	-3	-2
Cc1ccccc1OCCC(=O)Nc1cc(S(=O)(=O)N2CCOCC2)ccc1OC(C)C	16	-32	-2	1	-15	-1
Cc1ccc(C(=O)NC(=S)Nc2cccnc2Cl)cc1	17	-19	-11	0	-14	-2
C=CCn1c(NC(=O)c2ccccc2Cl)c(C#N)c2nc3ccccc3nc21	69*	-3	-8	7	8	9
COc1cc(/C=C2\SC(=S)NC2=O)ccc1OS(=O)(=O)c1ccccc1	80*	10	-18	12	11	8
CC(=O)N1CCc2cc(S(=O)(=O)NCCC3=CCCCC3)ccc21	42	38	-21	11	38*	18
Cn1c(O)c(N=NC(=O)CNC(=O)c2ccccc2)c2ccccc21	48*	-16	-4	0	-13	1
CC(CC(=O)NNC(=O)c1cccc(Cl)c1)c1ccccc1 (centres undefined)	12	-10	-9	1	-13	0
Brc1ccc2c(c1)OCCOCCOc1cc(Br)ccc1OCCOCCOCCO2	5	72*	-14	13	57*	12
CS(=O)(=O)c1ccc2nc(NC(=O)Nc3cccc(Cl)c3)sc2c1	39*	36	-10	11	33*	12
Cc1cc(C)n(CCC(=O)N2CCN(S(=O)(=O)c3ccccc3)CC2)n1	8	-16	6	1	0	0
CCn1c(=NC(=O)CCS(=O)(=O)c2ccccc2)sc2cccc(OC)c21	25	12	-15	2	56*	1

High-throughput results (PubChem BioAssay)
